Results reported in ChEMBL document CHEMBL3112547, “Surface plasmon resonance using the catalytic domain of soluble guanylate cyclase allows the detection of enzyme activators” (Bioorg Med Chem Lett, 2014).
The source made the active and inactive calls. The calls are words filed in the database; no cut-off is given here.

Key:
[1] = target: T1, Soluble guanylate cyclase alpha1/beta1 complex (Homo sapiens) (UniProt Q02153+Q02108); assay: Activation of human recombinant sGC subunit alpha-1/beta-1 using GTP as substrate assessed as cGMP production measured per ng of protein at 100 uM treated prior to DEA/NO addition measured after 2 mins by radioimmunoassay in presence of Mg2+; format: protein-complex assay
[2] = target: T1, Soluble guanylate cyclase alpha1/beta1 complex (Homo sapiens); assay: Binding affinity to sGC subunit alpha-1/beta-1 catalytic domain (unknown origin) assessed as occupancy relative to control; format: protein-complex assay
In short: (§1)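 Compounds at 100 μM in DMSO-containing running buffer, 25 °C. Injection and dissociation 30 s each, triplicate. Responses double-referenced, DMSO-corrected, control subtracted; occupancy is the fraction of immobilised sites bound, assuming 1:1 stoichiometry.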

[3] = Solubility of the compound in assay buffer in presence of 5% DMSO; format: physicochemical
[4] = target: T1, Soluble guanylate cyclase alpha1/beta1 complex (Homo sapiens); assay: Binding affinity to full-length human recombinant sGC subunit alpha-1/beta-1 at 100 uM after 30 seconds by SPR analysis; format: protein-complex assay
In short: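 Compounds at 100 μM in running buffer (10 mM HEPES pH 7.4, 150 mM NaCl, 3 mM EDTA, 0.05% P20, 1 mM DTT, 10 mM MgCl2, 5% DMSO), 25 °C. Injection and dissociation 30 s each, triplicate.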

[5] = target: T1, Soluble guanylate cyclase alpha1/beta1 complex (Homo sapiens); assay: Binding affinity to sGC subunit alpha-1/beta-1 catalytic domain (unknown origin) at 100 uM after 30 seconds by SPR analysis; format: protein-complex assay; in short: as §1

Row | Activity [1] [pmol] | Occ [2] [%] | solubility [3] | Activity [4] | Activity [5] | SMILES
1 | 4.05 | 20 |  |  |  | CC(=O)n1nc(-c2nc(CN)no2)c2ccccc21
2 | 9.09 | 34 |  | Active |  | Cc1oncc1Cn1nc(-c2nc(CN)no2)c2ccccc21
3 | 2.08 | 94 |  |  |  | NCc1noc(-c2c3ccccc3nn2Cc2cccc(Cl)c2)n1
4 | 2.33 | 21 |  | inactive | inactive | COc1ccc(Cn2nc(-c3nc(CN)no3)c3ccccc32)cc1
5 | 3.22 | 101 |  | Active |  | Cc1ccccc1Cn1nc(-c2nc(CN)no2)c2ccccc21
6 | 14.3 | 90 |  | Active |  | Cc1ccc(Cn2nc(-c3nc(CN)no3)c3ccccc32)cc1

The remaining lines, values behind:

Row | SMILES | Activity [1] [pmol] | Occ [2] [%] | solubility [3] | Activity [4] | Activity [5]
7 | Nc1nc(-c2nn(Cc3ccccc3F)c3ncccc23)ncc1C1CC1 |  |  | Insoluble |  | 
8 | O=C(O)CCCCN(CCc1ccccc1OCc1ccc(CCc2ccccc2)cc1)Cc1ccc(C(=O)O)cc1 |  |  |  | Active | inactive
9 | NCc1noc(-c2c3ccccc3nn2Cc2ccc3c(c2)OCO3)n1 | 9.11 | 96 |  |  | 
10 | NCc1noc(-c2c3ccccc3nn2CCn2ccnc2)n1 | 2.72 | 28 |  |  | 
11 | CC(C)(C)OC(=O)NCc1noc(-c2nn(Cc3ccc4c(c3)OCO4)c3ccccc23)n1 | 15.6 | 40 |  | Active | 
12 | CC(=O)Nc1ccc(Cn2nc(-c3nc(CNC(=O)OC(C)(C)C)no3)c3ccccc32)cc1 | 2.23 | 62 |  |  | 
